ChEMBL document CHEMBL2157989, “Synthesis and biological evaluation of antibody conjugates of phosphate prodrugs of cytotoxic DNA alkylators for the targeted treatment of cancer” (J Med Chem, 2012)
≈ marks a conversion by molar mass, not a printed value.

Legend:
[1] = Solubility in water at 1.5 mg sonicated for 45 mins followed by centrifugation for 45 mins by UV/Vis spectroscopy; format: physicochemical; conditions: 0.75 h
Outline: (§1)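 Solid compound (~1.5 mg) in the stated solvent was sonicated 45 min, then centrifuged at 1400g for 45 min. The supernatant concentration was read by UV/vis at 340 nm, using ε = 41500 M⁻¹ cm⁻¹ for the free phenols and 34500 M⁻¹ cm⁻¹ for the phosphate prodrugs (pH 7.0 values).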

[2] = Solubility of the compound in 5% DMA and 95% buffer at pH 7 at 1.5 mg sonicated for 45 mins followed by centrifugation for 45 mins by UV/Vis spectroscopy; format: physicochemical
Outline: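 For buffers with 5% or less DMA, a 50 mM stock of compound in DMA is diluted 20–100 times into pH 7.0 buffer. It is then sonicated for 45 min and centrifuged at 1400g for 45 min. Supernatant is quantified by UV/vis at 340 nm, with ε of 41500 (DC1–SR₂ compounds) or 34500 M⁻¹ cm⁻¹ (phosphate prodrugs).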

[3] = Solubility in ethanol at 1.5 mg sonicated for 45 mins followed by centrifugation for 45 mins by UV/Vis spectroscopy; format: physicochemical; conditions: 0.75 h; outline: as §1
[4] = Solubility of the compound in 20% DMA and 80% buffer at pH 7 at 1.5 mg sonicated for 45 mins followed by centrifugation for 45 mins by UV/Vis spectroscopy; format: physicochemical
Outline: (§2)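 About 1.5 mg of compound is sonicated for 45 min in pH 7.0 buffer containing 10% or 20% DMA, then centrifuged at 1400g for 45 min. Supernatant concentration is read by UV/vis at 340 nm. ε at pH 7.0 is 41500 M⁻¹ cm⁻¹ for DC1–SR₂ compounds and 34500 M⁻¹ cm⁻¹ for phosphate prodrugs.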

HL-60 = test: Cytotoxicity against human HL60 cells assessed as cell survival after 72 hrs by clonogenic assay; format: functional, cell-based; conditions: HL-60, 72 h
Outline: (§3)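 Cells were kept in RPMI 1640 with 10% heat-inactivated FBS at 37 °C and 6% CO₂. They were plated at 1000–5000 cells/well and exposed to 0–3 nM test agent for 72 h. Medium was then replaced and colonies grew for 7–10 days in total after plating. Colonies were fixed and stained with 0.2% crystal violet in 10% formalin/PBS, then counted. Surviving fraction = colonies in treated wells / colonies in control wells; IC₅₀ was taken from this.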

[5] = Solubility in ethyl acetate at 1.5 mg sonicated for 45 mins followed by centrifugation for 45 mins by UV/Vis spectroscopy; format: physicochemical; conditions: 0.75 h; outline: as §1
[6] = Solubility in DMF at 1.5 mg sonicated for 45 mins followed by centrifugation for 45 mins by UV/Vis spectroscopy; format: physicochemical; conditions: 0.75 h; outline: as §1
[7] = Solubility in DMSO at 1.5 mg sonicated for 45 mins followed by centrifugation for 45 mins by UV/Vis spectroscopy; format: physicochemical; conditions: 0.75 h; outline: as §1
[8] = Solubility in THF at 1.5 mg sonicated for 45 mins followed by centrifugation for 45 mins by UV/Vis spectroscopy; format: physicochemical; conditions: 0.75 h
[9] = Solubility in acetone at 1.5 mg sonicated for 45 mins followed by centrifugation for 45 mins by UV/Vis spectroscopy; format: physicochemical; conditions: 0.75 h
[10] = Solubility in dichloromethane at 1.5 mg sonicated for 45 mins followed by centrifugation for 45 mins by UV/Vis spectroscopy; format: physicochemical; conditions: 0.75 h
[11] = Solubility in toluene at 1.5 mg sonicated for 45 mins followed by centrifugation for 45 mins by UV/Vis spectroscopy; format: physicochemical; conditions: 0.75 h; outline: as §1
[12] = Solubility in dioxane at 1.5 mg sonicated for 45 mins followed by centrifugation for 45 mins by UV/Vis spectroscopy; format: physicochemical; conditions: 0.75 h
Ramos = test: Cytotoxicity against human Ramos cells assessed as cell survival after 72 hrs by clonogenic assay; format: functional, cell-based; outline: as §3
[13] = Solubility in hexane at 1.5 mg sonicated for 45 mins followed by centrifugation for 45 mins by UV/Vis spectroscopy; format: physicochemical; conditions: 0.75 h; outline: as §1
[14] = Solubility of the compound in 10% DMA and 90% buffer at pH 7 at 1.5 mg sonicated for 45 mins followed by centrifugation for 45 mins by UV/Vis spectroscopy; format: physicochemical; outline: as §2
[15] = Solubility in chloroform at 1.5 mg sonicated for 45 mins followed by centrifugation for 45 mins by UV/Vis spectroscopy; format: physicochemical; conditions: 0.75 h; outline: as §1
[16] = Cytotoxicity against human NAMALWA cells assessed as cell survival after 72 hrs by clonogenic assay; format: functional, cell-based; conditions: NAMALVA; outline: as §3
[17] = Solubility of the compound in 100% buffer at pH 7 at 1.5 mg sonicated for 45 mins followed by centrifugation for 45 mins by UV/Vis spectroscopy; format: physicochemical
[18] = Solubility in methanol at 1.5 mg sonicated for 45 mins followed by centrifugation for 45 mins by UV/Vis spectroscopy; format: physicochemical; conditions: 0.75 h; outline: as §1
[19] = Solubility in DMA at 1.5 mg sonicated for 45 mins followed by centrifugation for 45 mins by UV/Vis spectroscopy; format: physicochemical; conditions: 0.75 h; outline: as §1
COLO 205 = test: Cytotoxicity against human COLO205 cells assessed as cell survival after 72 hrs by clonogenic assay; format: functional, cell-based; conditions: COLO 205, 72 h; outline: as §3

For `CSSCCC(=O)Nc1ccc2[nH]c(C(=O)Nc3ccc4[nH]c(C(=O)N5C[C@@H](CCl)c6c5cc(O)c5ccccc65)cc4c3)cc2c1`, the solubility [1] was “Insoluble”, the solubility at 0.75 h [2] was less than 1 µM and the solubility [3] was “Insoluble”. For the same compound, the solubility at 0.75 h [4] was 3 µM (≈ 2.05 µg/mL), the IC50 (HL-60) was 0.032 nM and the solubility [5] was “Insoluble”. For the same compound, the solubility [6] was “soluble”, the solubility [7] was “soluble” and the solubility [8] was “soluble”. For the same compound, the solubility [9] was “soluble”, the solubility [10] was “Insoluble” and the solubility [11] was “Insoluble”. For the same compound, the solubility [12] was “soluble”, the IC50 (Ramos) was 0.022 nM and the solubility [13] was “Insoluble”. For the same compound, the solubility at 0.75 h [14] was 1 µM (≈ 0.684 µg/mL), the solubility [15] was “Insoluble” and the IC50 [16] was 0.01 nM. The solubility at 0.75 h [17] was less than 0.1 µM, the solubility [18] was “Insoluble” and the solubility [19] was “soluble”. The IC50 (COLO 205) was 0.25 nM.

For `CSSC(C)(C)CCC(=O)Nc1ccc2[nH]c(C(=O)Nc3ccc4[nH]c(C(=O)N5C[C@@H](CCl)c6c5cc(O)c5ccccc65)cc4c3)cc2c1`, the solubility [1] was “Insoluble”, the solubility at 0.75 h [2] was less than 1 µM and the solubility [3] was “Insoluble”. For the same compound, the solubility at 0.75 h [4] was 3 µM (≈ 2.18 µg/mL), the IC50 (HL-60) was 0.025 nM and the solubility [5] was “Insoluble”. The solubility [6] was “soluble”, the solubility [7] was “soluble” and the solubility [8] was “soluble”. For the same compound, the solubility [9] was “soluble”, the solubility [10] was “Insoluble” and the solubility [11] was “Insoluble”. For the same compound, the solubility [12] was “soluble”, the IC50 (Ramos) was 0.018 nM and the solubility [13] was “Insoluble”. The solubility at 0.75 h [14] was 1 µM (≈ 0.726 µg/mL), the solubility [15] was “Insoluble” and the IC50 [16] was 0.021 nM. For the same compound, the solubility at 0.75 h [17] was less than 0.1 µM, the solubility [18] was “Insoluble” and the solubility [19] was “soluble”. The IC50 (COLO 205) was 0.22 nM.
